High-throughput results from PubChem BioAssay.
Cav32 inh: blocks human Cav3.2 T-type calcium channel | AID 449739 | actives 4% (n = 100,000) | O95180 | Cav3.2-expressing cells, Fluo-4 calcium fluorescence FDSS; active compounds read low | B-score at 10 µM;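 active means single-dose well whose peak fluorescence ratio is a statistical outlier from its plate by either plate-standardised score or position-corrected B-score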
Target sequence (O95180 whole entry, looked up): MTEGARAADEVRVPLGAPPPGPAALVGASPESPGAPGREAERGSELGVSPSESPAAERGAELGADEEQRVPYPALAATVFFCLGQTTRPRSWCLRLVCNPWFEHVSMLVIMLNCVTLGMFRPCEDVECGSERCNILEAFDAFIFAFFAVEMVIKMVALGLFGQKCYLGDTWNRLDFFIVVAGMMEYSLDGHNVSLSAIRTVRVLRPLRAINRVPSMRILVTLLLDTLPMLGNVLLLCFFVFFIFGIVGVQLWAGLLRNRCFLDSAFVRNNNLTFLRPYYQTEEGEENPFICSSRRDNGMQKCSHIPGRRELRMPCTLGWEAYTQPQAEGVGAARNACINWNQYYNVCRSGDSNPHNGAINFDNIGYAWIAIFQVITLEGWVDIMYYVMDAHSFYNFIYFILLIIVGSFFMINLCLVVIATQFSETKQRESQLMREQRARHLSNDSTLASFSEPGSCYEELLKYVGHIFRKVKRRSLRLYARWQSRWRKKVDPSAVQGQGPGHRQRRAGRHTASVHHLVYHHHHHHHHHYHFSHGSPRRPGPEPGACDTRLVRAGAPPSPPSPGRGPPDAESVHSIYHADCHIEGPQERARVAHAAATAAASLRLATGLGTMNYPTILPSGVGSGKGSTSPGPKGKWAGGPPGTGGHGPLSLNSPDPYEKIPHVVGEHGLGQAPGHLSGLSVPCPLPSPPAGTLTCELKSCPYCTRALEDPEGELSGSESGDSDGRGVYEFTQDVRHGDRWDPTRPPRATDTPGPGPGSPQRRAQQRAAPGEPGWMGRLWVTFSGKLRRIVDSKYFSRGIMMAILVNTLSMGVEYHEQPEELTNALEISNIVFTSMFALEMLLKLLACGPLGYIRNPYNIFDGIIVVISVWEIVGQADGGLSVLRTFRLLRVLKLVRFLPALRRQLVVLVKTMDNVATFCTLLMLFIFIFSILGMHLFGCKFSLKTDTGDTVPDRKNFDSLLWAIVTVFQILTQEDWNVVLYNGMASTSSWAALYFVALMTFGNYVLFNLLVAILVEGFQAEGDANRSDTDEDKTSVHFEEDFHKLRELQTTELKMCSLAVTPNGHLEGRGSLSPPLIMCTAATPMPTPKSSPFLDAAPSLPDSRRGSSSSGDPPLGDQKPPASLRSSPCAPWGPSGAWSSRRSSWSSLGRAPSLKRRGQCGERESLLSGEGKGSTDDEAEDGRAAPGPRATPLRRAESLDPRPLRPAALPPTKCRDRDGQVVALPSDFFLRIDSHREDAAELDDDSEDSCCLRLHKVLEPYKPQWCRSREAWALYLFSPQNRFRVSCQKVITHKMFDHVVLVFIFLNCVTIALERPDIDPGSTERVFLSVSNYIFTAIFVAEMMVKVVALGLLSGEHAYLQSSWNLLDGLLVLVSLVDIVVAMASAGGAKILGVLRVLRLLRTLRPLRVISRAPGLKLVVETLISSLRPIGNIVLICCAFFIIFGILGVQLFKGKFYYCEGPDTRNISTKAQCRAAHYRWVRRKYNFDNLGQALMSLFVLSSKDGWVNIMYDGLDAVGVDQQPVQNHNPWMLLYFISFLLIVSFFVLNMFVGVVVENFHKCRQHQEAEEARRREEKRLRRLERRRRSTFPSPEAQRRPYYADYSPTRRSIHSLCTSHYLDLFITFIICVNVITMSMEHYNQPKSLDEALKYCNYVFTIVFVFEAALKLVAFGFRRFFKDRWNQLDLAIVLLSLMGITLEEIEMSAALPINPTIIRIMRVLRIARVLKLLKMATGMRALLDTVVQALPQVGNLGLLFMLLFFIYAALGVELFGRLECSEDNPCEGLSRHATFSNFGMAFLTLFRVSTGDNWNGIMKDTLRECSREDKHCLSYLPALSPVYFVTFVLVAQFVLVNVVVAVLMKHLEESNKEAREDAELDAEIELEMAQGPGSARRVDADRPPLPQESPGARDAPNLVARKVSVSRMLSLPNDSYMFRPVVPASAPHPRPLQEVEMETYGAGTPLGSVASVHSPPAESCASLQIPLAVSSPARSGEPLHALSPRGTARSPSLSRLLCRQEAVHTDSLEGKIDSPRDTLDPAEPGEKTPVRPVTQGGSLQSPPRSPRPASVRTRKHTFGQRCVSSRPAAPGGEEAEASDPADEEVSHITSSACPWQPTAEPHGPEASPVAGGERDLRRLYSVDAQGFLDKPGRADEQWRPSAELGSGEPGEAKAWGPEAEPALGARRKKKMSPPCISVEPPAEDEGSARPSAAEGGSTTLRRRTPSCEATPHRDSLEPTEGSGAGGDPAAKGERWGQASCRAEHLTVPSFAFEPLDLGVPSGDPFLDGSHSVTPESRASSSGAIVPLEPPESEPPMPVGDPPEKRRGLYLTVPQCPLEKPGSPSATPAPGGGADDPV
bCat KO growth: beta-catenin-lacking colon tumor cell growth suppression; viability, % at 10 µM; AID 818; HCT116 beta-catenin knockout viability, CellTiter-Glo, 60 h; active compounds read low; actives 1.5% (n = 140,000);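 active means viability at or under a set limit, the compound median less 4 SD, cut at about 6% in these data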
HCT116 PTEN-null: PTEN-deleted cell growth suppression | HCT116 PTEN-null viability, CellTiter-Glo, 60 h; active compounds read low | viability, % at 10 µM | actives 1.2% (n = 140,000);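 active means viability at or below a set limit, 4 SD under the median of all tested compounds, cut at about 3.7% in these data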;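 further: PTEN knockout HCT116 line with beta catenin targeted HCT116 as companion control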
HUVEC inhibit: inhibitors of human endothelial cell proliferation; HUVEC proliferation, CellTiter-Glo luminescence, 72 h; active compounds read low; viability, % at 10 µM (by protocol); actives 1.1% (n = 86,000); AID 648;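 active means viability at or below 30%; inactive means viability above 30%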
H69AR inhibit: growth inhibitors of human H69AR lung tumor cells | H69AR lung tumor viability, ATP luminescence, 72 h; active compounds read low | viability, % at 10 µM | actives 6% (n = 85,000);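 active means viability at or below 40%; inactive means viability above 40%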;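 further: multidrug resistant small cell line overexpressing MRP-1 efflux transporter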
Lung fibro prol: blocks proliferation of human lung fibroblasts. LL 47 human lung fibroblast viability, ATP luminescence; active compounds read low. viability, % at 10 µM. actives 1.1% (n = 85,000);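 active means viability at or below 50% in the single dose screen; inactive means viability above 50%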;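 further: compound exposure lasted 72 h before the ATP readout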
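material = human LL 47 lung fibroblast cells | dosing = compounds added from tenfold dosing solution, 0.1% DMSO final | timing = overnight cell rest, 72 h compound treatment at 37 °C | measured by = CellTiter-Glo luminescence measuring cellular ATP | evaluation = % viability versus median cells-only luminescence | control set = cell-only wells, no compound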
Hits are given with their value; - = inactive; . = no result given. A selection: hits, their analogues and other compounds. The true share with any hit is near 7.1%.

SMILES	Cav32 inh	bCat KO growth	HCT116 PTEN-null	HUVEC inhibit	H69AR inhibit	Lung fibro prol
COc1cc(NC(=O)COC(C)=O)c(C)cc1[N+](=O)[O-]	.	-	-	.	.	.
CC(C)c1[nH]nc2c1C(c1cccs1)C(C#N)=C(N)O2 (stereo not drawn)	-	-	-	-	39.8	-
O=C(COC(=O)c1sc2ccccc2c1Cl)Nc1ncc(Cl)cc1Cl	.	-	-	.	.	.
O=C(NCCCn1ccnc1)C(=O)NCC1OCCCN1S(=O)(=O)c1ccccc1 (stereo not drawn)	.	-	-	.	.	.
COc1ccc2c(c1)c1ncnc(N3CCN(Cc4ccc5c(c4)OCO5)CC3)c1n2C	.	-	-	-	27.6	-
C#CCSc1nnc(-c2ccc(OC)cc2)o1	-	-	-	-	19	-
Cc1cc(S(=O)(=O)Nc2cccnc2)c(C)s1	-	-	-	-	-	-
Cn1c(=O)n(CCc2ccccc2)c(=O)c2c1nc1n2CCCN1Cc1ccccc1	-	-	-	-	27	-
CCOc1ccc(NS(=O)(=O)c2cc(NC(=O)c3cccc(C)c3)ccc2Cl)cc1	.	-	-	.	.	.
COc1ccc(C2c3ccc4ccccc4c3Oc3ncn(CCN4CCOCC4)c(=N)c32)cc1 (stereo not drawn)	-	2.1	1.8	2.1	1.9	3.2
C=CCSc1nc2ccccc2n1C(=O)/C=C/c1ccc(OC)c(OC)c1	-	1.8	1.8	.	.	.
CC(Sc1nnc(Cc2cccs2)n1C1CCCCC1)C(=O)NCc1ccco1 (stereo not drawn)	-	-	-	-	-	-
Cc1cc(C(=O)N/N=C/c2cc(Br)ccc2OC(=O)c2ccc(Br)cc2)n[nH]1	.	-	-	.	.	.
Cn1c(=O)[nH]c(=O)c2c1nc(N1CCN(Cc3ccccc3)CC1)n2CCCc1ccccc1	-	5.6	-	-	-	-
Cc1ccccc1-c1nc(CN2CCC(C(=O)NCCC3=CCCCC3)CC2)c(C)o1	-7.1	2.4	2.4	4.8	28	-
C=CCOC(=O)C1=C(C)NC(=S)NC1c1cccs1 (stereo not drawn)	.	-	-	.	.	.
CC1CC(N(C(=O)c2ccco2)c2ccccc2)c2ccccc2N1C(=O)c1ccco1 (stereo not drawn)	-5.3	-	-	-	-	-
Cc1cc(Cl)ccc1OCC(=O)N1CCCCC1	-	-	-	-	-	-
COc1cc(OC)cc(C(=O)Nc2nc3ccccc3[nH]2)c1	-	-	-	-	30.1	-
CCOC(=O)/C(C#N)=C(C)/C=C1\Sc2ccccc2N1CC	.	-	-	.	.	.
O=C(NCCN1CCOCC1)/C(=C\c1ccc(Br)cc1)NC(=O)c1cccs1	.	-	-	.	.	.
CC(C)c1ccc(N(CC(=O)Nc2ccc(S(=O)(=O)N3CCOCC3)cc2)S(C)(=O)=O)cc1	-7.91	-	-	-	30.2	-
COc1cc(S(=O)(=O)N2CCN=C2c2ccccc2)ccc1F	.	-	-	-	23	-
Cc1c(C(=O)O)oc2c1/C(=N\O)CC(C)(C)C2	.	-	-	.	.	.
O=C(CCCc1c[nH]c2ccccc12)NCc1ccc2c(c1)OCO2	-10	-	-	-	-	-
SMILES	Cav32 inh	bCat KO growth	HCT116 PTEN-null	HUVEC inhibit	H69AR inhibit	Lung fibro prol
O=C1CC(c2ccco2)CC(O)=C1C=Nc1cc(Cl)ccc1O (stereo not drawn)	.	-	-	-	5.3	-
COc1ccccc1CNC(=O)C1CC2Cn3c(nc4cc(Cl)c(Cl)cc43)C2N1C (stereo not drawn)	-	.	.	.	.	.
Cc1cc(NCCCn2ccnc2)n2nc(C)c(-c3ccccc3)c2n1	-	-	-	-	-	-
O=S(=O)(Nc1nc2ccccc2s1)c1ccc(Cl)s1	-5.1	-	-	-	-	-
Cn1c(=O)c2c(nc(N3CCN(Cc4ccccc4)CC3)n2CC(=O)c2ccccc2)n(C)c1=O	-	.	.	-	32	-
CN(C)S(=O)(=O)c1ccc(Cl)c(NC(=O)COC(=O)c2cc(-c3ccccc3)nc3ccccc23)c1	.	-	-	.	.	.
COc1ccc(C(=O)C(CN2CCCC2)c2ccccc2)cc1 (stereo not drawn)	-	2.2	1.1	-	1.2	10.4
CC(OC(=O)c1ccc(S(=O)(=O)NCc2ccco2)cc1)C(=O)Nc1ncc(Cl)cc1Cl (stereo not drawn)	.	-	-	.	.	.
COc1ccc(-c2ccc(C#N)c(SCC(=O)Nc3sc4c(c3C#N)CCC4)n2)cc1OC	-	-	-	8.7	1.0	-
COC(=O)c1ccc(S(=O)(=O)N(Cc2cc3cc4c(cc3[nH]c2=O)OCO4)C2CCCCC2)cc1	.	.	.	-	39	-
COC(=O)C1=C(N)N(c2ccccc2F)C2=C(C(=O)CC(C)(C)C2)C1c1ccc(OC)c(OC)c1 (stereo not drawn)	.	-	-	.	.	.
Cc1ccc(C(=O)N[C@H](C(=O)Nc2cc(Cl)cc(Cl)c2)C(C)C)cc1	.	-	-	.	.	.
CCCCOc1ccc(-c2c(C#N)c(N)nc(SCC(N)=O)c2C#N)cc1	.	-	-	-	35	.
COC(=O)[C@H](Cc1ccccc1)NC(=O)NCc1cccs1	-	-	-	-	-	-
COc1ccc(OC)c(S(=O)(=O)N(C)CC(=O)N2CCN(c3ccc(F)cc3)CC2)c1	-	-	-	-	-	18.5
CCc1ccc(OC(C)c2nnc(SCC(=O)Nc3ncccc3C)n2C)cc1 (stereo not drawn)	.	-	-	.	.	.
COc1cccc(OC)c1C(=O)NC(=S)N1CCN(c2ccc(C(F)(F)F)cc2[N+](=O)[O-])CC1	-5.5	-	-	.	.	.
CCCCNC(=O)c1ccc(S(=O)(=O)c2ccc(Cl)cc2)c(NC(C)=O)c1	-	-	-	-	-	-
Cc1cc(C)nc(-n2nc(C)cc2NC(=O)CN2CCCC(C)C2)n1 (stereo not drawn)	-	-	-	-	-	-
CCOc1ccc(OCC)c(NC(=O)C2CCCN(S(=O)(=O)c3c(C)noc3C)C2)c1 (stereo not drawn)	-	-	-	-	19	-
O=S(=O)(c1ccc(N2CCCC2c2nc3ccccc3s2)nc1)N1CCOCC1 (stereo not drawn)	-	-	-	-	23	-
C=CCSc1nc2ccccc2n1C(=O)/C=C/c1cc(OC)c(OC)c(OC)c1	.	3.1	2.4	.	.	.
OC(COC(c1ccc(Cl)cc1)c1ccc(Cl)cc1)CN1CCc2ccccc2C1 (stereo not drawn)	.	-	-	.	.	.
COC(=O)c1sc(NC(=O)/C=C/c2ccc(C)o2)nc1C	.	-	-	.	.	.
CC1=C(C(=O)Nc2ccccc2)C(c2ccc(C)cc2)N=C(Nc2nc3ccccc3o2)N1 (stereo not drawn)	-	-	3.6	.	.	.
SMILES	Cav32 inh	bCat KO growth	HCT116 PTEN-null	HUVEC inhibit	H69AR inhibit	Lung fibro prol
CCOC(=O)CSC1=C(C#N)C(c2ccc3c(c2)OCO3)CC(=O)N1 (stereo not drawn)	-	-	-	-	23	-
COc1ccc(-c2ccc(C#N)c(SCC(=O)NCCc3ccccc3)n2)cc1OC	.	5.7	-	.	.	.
CCCCCn1c(CN2CCN(c3cc(Cl)ccc3C)CC2)nc2c1c(=O)[nH]c(=O)n2C	-4.4	-	-	28	3.5	-
O=C(c1ccco1)N1CCN(CC(O)Cn2c3ccccc3c3ccccc32)CC1 (stereo not drawn)	-4.8	-	-	-	-	-
CCCCCCCC1CC(/C(C)=N/NC(N)=O)OC1=O (stereo not drawn)	.	-	-	.	.	.
Cn1c(=O)n(Cc2ccccc2F)c(=O)c2c1nc1n2CCCN1CCc1ccccc1	-	-	-	-	.	-
